Screening data from PubChem BioAssay.
An excerpt weighted towards active compounds, which were near 29% of everything screened.
CYP2C9 inhib: inhibitors of human CYP2C9; CYP2C9 Supersomes, luciferin-H conversion, luminescence; inhibition, % at 5 µM; P11712; AID 777; 96,000 compounds, 20% hits;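 active means blocking of liver enzyme CYP2C9 beyond about 50% at 5 µM, limit read from the data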
CYP2C19 activ: increases human CYP2C19 enzyme activity; activation factor at 5 µM; recombinant CYP2C19, luciferin-H EGE luminescence; hits give high values; 0 = fully inhibited enzyme, 1 = untreated enzyme; AID 1025; P33261; 96,000 tested, under 10 active;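 active means activation factor of at least 2 at 5 µM in the primary screen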;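 further: 0 = wells with 2.5 mM tranylcypromine and 1 = vehicle-only wells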
Target sequence (P33261 whole entry, looked up): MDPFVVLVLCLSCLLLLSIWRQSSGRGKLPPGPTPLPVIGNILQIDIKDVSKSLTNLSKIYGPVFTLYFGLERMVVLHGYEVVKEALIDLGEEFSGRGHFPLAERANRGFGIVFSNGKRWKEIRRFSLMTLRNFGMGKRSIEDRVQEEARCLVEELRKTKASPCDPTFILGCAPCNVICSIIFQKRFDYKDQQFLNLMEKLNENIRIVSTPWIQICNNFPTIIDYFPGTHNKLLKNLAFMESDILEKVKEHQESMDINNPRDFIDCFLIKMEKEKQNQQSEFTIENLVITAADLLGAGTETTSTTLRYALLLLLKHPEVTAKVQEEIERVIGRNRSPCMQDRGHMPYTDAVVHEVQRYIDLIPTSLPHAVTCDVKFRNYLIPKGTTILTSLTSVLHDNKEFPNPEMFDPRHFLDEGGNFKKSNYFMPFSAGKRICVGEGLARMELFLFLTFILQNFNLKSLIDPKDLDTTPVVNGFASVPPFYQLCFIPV
Ecoli tolC: growth inhibitors of E. coli BW25113 tolC mutant; growth inhibition, % at 10 µM (by protocol); OD615; 65,000 compounds, 2.2% hits; AID 573;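 active means growth inhibition at or above a cutoff equal to the mean over every tested compound plus 3 SD, cut at about 60% in these data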;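 further: growth measured after 20 h incubation at 37 °C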
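Doses: one dose of 10 µM final / Material: E. coli BW25113 ΔtolC::kan, tolC deletion mutant strain / Buffer or medium: LB with kanamycin 50 µg/mL / Evaluation: percent growth inhibition / Detection: optical density read at 615 nm / Incubation: 37 °C, 20 h exposure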
CYP2C19 inhib: blocks human cytochrome P450 2C19; 96,000 compounds, 21% hits; AID 778; P33261; CYP2C19 Supersomes, luciferin-H EGE luminescence, 30 min; inhibition, % at 5 µM;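 active means CYP2C19 inhibition above a set limit at 5 µM in the primary screen, cut at about 50% in these data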;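 further: plate controls were negative control wells for no effect and 2.5 mM tranylcypromine positive control for full effect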
E coli WT exp: growth inhibitors of E. coli BW25113 wild type. OD600 absorbance. growth inhibition, % at 100 µM. 98,000 compounds, 0.15% hits. AID 710;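 active means growth inhibition above about 50% at one test dose, limit read from the data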;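 further: growth measured after 20 h incubation at 37 °C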
CYP2C9 act: CYP2C9 (human) activation; P11712; recombinant CYP2C9, luciferin-H conversion, luminescence; hits give high values; factor 1 = untreated enzyme, 0 = blocked; activation factor at 5 µM; 96,000 compounds, 1.4% hits;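 active means activation factor of 2 or more for CYP2C9 at a 5 µM dose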;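 further: 0 = sulfaphenazole-blocked wells and 1 = vehicle-only wells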
* hit, by the source's call; · = no result shown.

SMILES | CYP2C9 inhib | CYP2C19 activ | Ecoli tolC | CYP2C19 inhib | E coli WT exp | CYP2C9 act
Cc1cccc(OCCn2c(S(=O)(=O)O)nc3ccccc32)c1 | 35 | 0.9 | · | 11 | 3 | 0.7
COC(=O)c1cc(C#N)c(Oc2ccc(F)cc2)nc1C | 1 | 0.5 | · | 54* | -7 | 1
O=C(CCCOc1ccc(Cl)cc1Cl)Nc1ccncc1 | 100* | 0 | · | 99* | 2 | 0
Brc1ccc(Oc2ncc(CN3CCN(c4ccccc4)CC3)s2)cc1 | 71* | 0.4 | · | 57* | -7 | 0.3
CCC(C)(C)n1nnnc1CN(Cc1cccs1)Cc1cc2cc(OC)ccc2[nH]c1=O | 59* | 0.3 | 51 | 70* | -5 | 0.4
Cn1ccnc1SCC(=O)c1cc2ccccc2o1 | 2 | 0.4 | 2 | 59* | 5 | 1
COc1ccc(S(=O)(=O)CCC(=O)NCCc2ccc(Cl)cc2)cc1 | 71* | 0.3 | · | 71* | 4 | 0.3
c1cc(CSc2nnc(-c3ccc4c(c3)OCO4)o2)ccn1 | 87* | 0.1 | 17 | 94* | 9 | 0.1
CCOC(=O)C1CCN(S(=O)(=O)Cc2ccc(Cl)cc2)CC1 | 93* | 0.1 | -4 | 87* | -3 | 0.1
CCCCNc1cc(C)oc(=O)c1C(C)=O | -14 | 1.1 | -12 | -12 | 8 | 1.1
Cc1nc2ncnn2c(C)c1Cc1ccc(Cl)cc1 | 73* | 0 | · | 95* | -2 | 0.3
Cc1cccc(NC(=O)N(C)Cc2cccs2)c1 | -28 | 0.6 | · | 44 | 3 | 1.3
Cc1nc2ncnn2c(C)c1CCC(=O)NCCC1=CCCCC1 | 7 | 0.9 | -1 | 6 | 2 | 0.9
Cc1ccccc1N1C(=O)CC(N(O)c2ccccc2)C1=O (stereo not given) | -20 | 0.3 | 3 | 74* | -3 | 1.2
c1ccc(N(c2ccccc2)c2nc(N3CCCC3)nc(-n3ccnc3)n2)cc1 | 6 | 1 | 6 | -1 | 5 | 0.9
CCOC(=O)N1CCN(c2c(N3CCOCC3)c(=O)c2=O)CC1 | 7 | 1 | -27 | -1 | 4 | 0.9
Cc1csc(NC(=O)c2ccc(C)c(S(=O)(=O)N3CCCCC3)c2)n1 | 27 | 0.9 | 28 | 14 | -3 | 0.7
COc1cc(/C=N\NC(=O)CN2CCOCC2)ccc1OCC(=O)Nc1ccc(C)c(C)c1 | 10 | 0.7 | · | 32 | 11 | 0.9
COc1ccccc1-c1noc(-c2ccccc2C(=O)Nc2ccccc2)n1 | 4 | 1.1 | -23 | -9 | -22 | 1
COc1cccc(-c2nc(N3CCCCC3C)c3ccccc3n2)c1O (stereo not given) | 84* | 0.8 | 1 | 24 | -16 | 0.2
CC(C)(C)c1ccc(S(=O)(=O)n2c(CN3CCOCC3)nc3ccccc32)cc1 | 14 | 0.9 | 23 | 15 | 3 | 0.9
CCc1nnc(NC(=O)c2cc(-c3ccccc3)nn2-c2ccccc2)s1 | 7 | 0.9 | · | 6 | -7 | 0.9
Cc1nc(SCC(=O)NCCc2ccccc2)n[nH]1 | 3 | 0.6 | -14 | 38 | 8 | 1
O=C(c1ccc2c(c1)N(Cc1ccccc1)CCS2)N1CCCCC1 | 14 | 0.8 | · | 17 | -12 | 0.9
O=C(O)[C@H](Cc1ccccc1)NC(=O)N1CCOCC1 | -7 | 1 | -16 | -4 | -3 | 1.1
SMILES | CYP2C9 inhib | CYP2C19 activ | Ecoli tolC | CYP2C19 inhib | E coli WT exp | CYP2C9 act
N#Cc1cc2c(nc1SCC(O)CS(=O)(=O)Cc1ccccc1)CCCC2 (stereo not given) | 58* | 0.8 | 17 | 22 | -7 | 0.4
CCc1nc(SCC(=O)Nc2sc(C)c(C)c2C(=O)OC)c2ccccc2n1 | 54* | 0.9 | · | 14 | -2 | 0.5
Cc1cc(C)c(-n2c(O)c(C=NCCN3CCOCC3)c(=O)[nH]c2=O)c(C)c1 | -17 | 1.1 | 4 | -14 | -6 | 1.2
CCOC(=O)C(NC=O)(NC(C)(C)C)C(=O)OCC | -3 | 1 | 2 | -1 | 3 | 1
CCCCOC(=O)c1ccc(NC(=O)c2ccoc2C)cc1 | 20 | 0.6 | 13 | 39 | -7 | 0.8
CCn1c(SCC(=O)NCc2ccccc2)nc2c(c1=O)SC(C)C2 (stereo not given) | 61* | 0.7 | · | 30 | -5 | 0.4
c1ccc(Oc2cccc(OCCCCSc3ncccn3)c2)cc1 | 51* | 0.6 | · | 38 | 1 | 0.5
CCCOc1ccc(Cc2nn[nH]n2)cc1 | 25 | 0.5 | 5 | 51* | -5 | 0.7
Cc1c(Cl)c(-c2n[nH]c(=S)n2-c2ccc(F)cc2)nn1C | -9 | 1 | · | -3 | 3 | 1.1
O=C(CSc1ccc(Cl)cc1)N1CCN(c2c(Cl)cccc2[N+](=O)[O-])CC1 | 71* | 0.7 | · | 35 | -14 | 0.3
CCCOc1ncnc2c1[nH]c1ccccc12 | 18 | 0.8 | · | 22 | -6 | 0.8
COc1ccc(Br)c(/C=N/NC(=O)COc2ccc(-c3ccccc3)cc2)c1 | 38 | 0.8 | · | 25 | -17 | 0.6
COc1ccc(-c2cc(-c3ccc(Br)cc3)nc3ncnn23)cc1OC | 55* | 1.2 | · | -16 | -10 | 0.5
CCOC(=O)N1CCN(S(=O)(=O)c2cc(OCC(N)=O)c(C)cc2Cl)CC1 | 7 | 0.5 | 15 | 48 | 4 | 0.9
Cc1ccc(C(=O)NCCSc2ccccc2)cc1S(=O)(=O)Nc1ccccc1 | 73* | 0.4 | · | 60* | -15 | 0.3
Cc1ccc(S(=O)(=O)CC(=O)Nc2ccc(S(=O)(=O)Nc3onc(C)c3C)cc2)cc1 | 67* | 1.1 | -5 | -6 | 0 | 0.3
OCC1(c2cc(C(F)(F)F)n[nH]2)CCCCC1 | 22 | 0.8 | -1 | 22 | 5 | 0.8
CCOc1ccccc1N(CC(=O)Nc1ccccc1C(=O)NCc1ccco1)S(C)(=O)=O | 86* | 0.1 | 5 | 86* | -1 | 0.1
CCOc1ccc(NC(=O)CN(C)CC(=O)NC2CCCc3ccccc32)cc1OCC (stereo not given) | 86* | 0.8 | 2 | 23 | 12 | 0.1
CCCCC12CN3CC(C)(CN(C1)C31C(=O)N(C)c3ccc(C)cc31)C2=O (stereo not given) | · | · | 14 | · | · | ·
O=C(NCc1ccc2c(c1)OCO2)c1cccnc1 | 11 | 0.4 | -29 | 59* | -4 | 0.9
NC(=O)c1cnn(Cc2ccc(Cl)cc2)c1N | 3 | 1 | -4 | -5 | 19 | 1
